This note sets out measurements from ChEMBL document CHEMBL3808357, “Discovery of N-(3-((1-Isonicotinoylpiperidin-4-yl)oxy)-4-methylphenyl)-3-(trifluoromethyl)benzamide (CHMFL-KIT-110) as a Selective, Potent, and Orally Available Type II c-KIT Kinase Inhibitor for Gastrointestinal Stromal Tumors (GISTs)” (J Med Chem, 2016).

The test system of data set [1] is K562. The data set is described as follows: Antiproliferative activity against BCR-ABL dependent human K562 cells assessed as reduction in cell viability after 72 hrs by celltiter-glo/CCK8 assay. It is filed as functional. Particulars: K562, 72 h. Put shortly:
(§1)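 Cells were seeded at 1 to 3 × 10⁴ cells/mL with serial compound concentrations and incubated 72 h at 37 °C, 5% CO₂. Viability was read by CellTiter-Glo luminescence or CCK-8 absorbance (450/655 nm). GI50 values are from triplicate testing. GIST-T1 and CHO were grown in DMEM/10% FBS; GIST-882, GIST-48B and MV4-11 in IMDM/10% FBS; other lines in RPMI 1640/10% FBS.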

Data set [2] is described as follows: Antiproliferative activity against mouse BAF3 cells. The class given is cell-based.
The target of data set [3] is Mast/stem cell growth factor receptor Kit (Homo sapiens) (UniProt P10721). The experiment in a line: Inhibition of Tel-fused cKIT (unknown origin) transfected in mouse BAF3 cells assessed as decrease in cell proliferation after 72 hrs by celltiter-glo/CCK8 assay. It is filed as cell-based. Put shortly: as §1
In general terms: ATP-based viability assays read luminescence as a measure of living cells.

Mast/stem cell growth factor receptor Kit (Homo sapiens), sequence (P10721 whole entry, the tested form may be a part): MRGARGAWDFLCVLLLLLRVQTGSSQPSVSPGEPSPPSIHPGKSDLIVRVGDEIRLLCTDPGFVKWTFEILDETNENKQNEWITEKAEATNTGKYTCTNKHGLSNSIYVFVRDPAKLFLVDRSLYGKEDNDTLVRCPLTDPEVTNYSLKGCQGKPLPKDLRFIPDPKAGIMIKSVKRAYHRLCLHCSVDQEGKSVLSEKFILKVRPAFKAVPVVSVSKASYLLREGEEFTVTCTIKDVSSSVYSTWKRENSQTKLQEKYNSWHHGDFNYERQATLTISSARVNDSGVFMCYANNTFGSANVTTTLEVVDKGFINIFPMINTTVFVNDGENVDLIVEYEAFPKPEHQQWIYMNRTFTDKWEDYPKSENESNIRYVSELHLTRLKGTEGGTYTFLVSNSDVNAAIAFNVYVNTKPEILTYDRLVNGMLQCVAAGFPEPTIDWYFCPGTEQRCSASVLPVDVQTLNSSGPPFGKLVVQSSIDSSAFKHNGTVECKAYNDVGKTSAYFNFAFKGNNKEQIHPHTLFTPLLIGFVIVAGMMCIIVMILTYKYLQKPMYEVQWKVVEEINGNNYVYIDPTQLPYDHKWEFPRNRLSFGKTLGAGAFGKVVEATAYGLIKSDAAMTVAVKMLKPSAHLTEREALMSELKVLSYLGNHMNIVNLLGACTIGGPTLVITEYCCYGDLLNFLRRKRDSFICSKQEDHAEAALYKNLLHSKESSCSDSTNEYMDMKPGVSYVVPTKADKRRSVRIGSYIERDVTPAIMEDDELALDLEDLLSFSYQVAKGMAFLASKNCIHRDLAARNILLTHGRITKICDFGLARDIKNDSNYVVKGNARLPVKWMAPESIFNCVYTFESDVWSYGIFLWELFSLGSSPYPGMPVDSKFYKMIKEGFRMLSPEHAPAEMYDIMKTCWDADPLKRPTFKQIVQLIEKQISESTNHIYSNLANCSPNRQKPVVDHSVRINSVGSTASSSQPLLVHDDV

In the case of `Cc1ccc(NC(=O)c2ccc3c(c2)OCO3)cc1OC1CCN(C(=O)c2cccnc2)CC1`, the GI50 in data set [1] was more than 10 µM; in data set [2] it was more than 10 µM; in data set [3], 4.8 µM.
Take `Cc1ccc(NC(=O)c2cccc(C(F)(F)F)c2)cc1OC1CCN(C(=O)c2ccccn2)CC1`: the GI50 was more than 10 µM in data set [1], more than 10 µM in data set [2] and 0.33 µM in data set [3].
For `C=CC(=O)N1CCC(Oc2cc(NC(=O)c3cccc(C(F)(F)F)c3)ccc2C)CC1`, the values for the GI50 in data set [1], in data set [2] and in data set [3] were 8.36 µM, more than 10 µM and 0.62 µM, respectively.
For `Cc1ccc(NC(=O)c2cccc(C(F)(F)F)n2)cc1OC1CCN(C(=O)c2cccnc2)CC1` the same measures were more than 10 µM, more than 10 µM and more than 10 µM.
Taken in the same sequence, the figures for `O=C(Nc1cccc(OC2CCCN(C(=O)c3ccno3)C2)c1)c1cccc(C(F)(F)F)c1` (stereo not drawn) were more than 10 µM, more than 10 µM and more than 10 µM.
Taken in the same sequence, the figures for `Cc1ccc(NC(=O)c2ccc(C)c(C(F)(F)F)c2)cc1OC1CCN(C(=O)c2cncs2)CC1` were 5.24 µM, more than 10 µM and 0.1 µM.
With `Cc1ccc(NC(=O)c2cccc(C(F)(F)F)c2)cc1OCCNC(=O)c1ccno1`, the values for the GI50 in data set [1], in data set [2] and in data set [3] were more than 10 µM, more than 10 µM and 9.97 µM, respectively.
Take `CCC(=O)N1CCC(Oc2cc(NC(=O)c3cccc(C(F)(F)F)c3)ccc2C)CC1`: the results for the 50% growth inhibitory concentration (GI50) in data set [1], in data set [2] and in data set [3] were more than 10 µM, more than 10 µM and 1.55 µM, respectively.
Regarding `COc1cccc(C(=O)Nc2ccc(C)c(OC3CCN(C(=O)c4cccnc4)CC3)c2)c1`, the 50% growth inhibitory concentration (GI50) in data set [1] is more than 10 µM; in data set [2] it was more than 10 µM; in data set [3] it was 1.48 µM.
With `COc1ccc(NC(=O)c2cccc(C(F)(F)F)c2)cc1OC1CCN(C(=O)c2cccnc2)CC1`, the GI50 in data set [1], in data set [2] and in data set [3] was more than 10 µM each time.
For `O=C(Nc1cccc(OC2CCCN(C(=O)c3cccnc3)C2)c1)c1cccc(C(F)(F)F)c1` (stereo not drawn), the GI50 in data set [1] was more than 10 µM; in data set [2], 8.07 µM; in data set [3] it was 8.07 µM.
Regarding `Cc1ccc(NC(=O)Nc2ccc(Cl)c(C(F)(F)F)c2)cc1OC1CCN(C(=O)c2cccnc2)CC1`, the GI50 was 0.78 µM in data set [1], 3.3 µM in data set [2] and 2.6 µM in data set [3].
For the molecule `Cc1ccc(NC(=O)c2cccc(C(F)(F)F)c2)cc1OC1CCN(C(=O)c2cccnc2)CC1`, the concentration for 50% growth inhibition (GI50) is 2.94 µM in data set [1], more than 10 µM in data set [2] and 0.11 µM in data set [3].
Taken in the same sequence, the figures for `Cc1ccc(NC(=O)c2ccc(C)c(C(F)(F)F)c2)cc1OC1CCN(C(=O)c2ccno2)CC1` were 1.96 µM, 8.94 µM and 0.065 µM.
In the case of `Cc1ccc(NC(=O)c2ccc(C)c(C(F)(F)F)c2)cc1OC1CCN(C(=O)c2ccncc2)CC1`, the GI50 amounted to 2.32 µM in data set [1], 6.39 µM in data set [2] and 0.031 µM in data set [3].
With `Cc1ccc(NC(=O)c2ccc(C)c(C(F)(F)F)c2)cc1OC1CCN(C(=O)c2cccnc2)CC1`, the results for the GI50 in data set [1], in data set [2] and in data set [3] were 5.85 µM, 5.47 µM and 0.083 µM, respectively.
As to `Cc1ccc(NC(=O)c2cccc(C(F)(F)F)n2)cc1OC1CCN(C(=O)c2ccno2)CC1`, the GI50 in data set [1], in data set [2] and in data set [3] was more than 10 µM each time.
In the case of `Cc1ccc(NC(=O)c2cc(F)cc(C(F)(F)F)c2)cc1OC1CCN(C(=O)c2cccnc2)CC1`, the figures for the concentration for 50% growth inhibition (GI50) in data set [1], in data set [2] and in data set [3] were 4.56 µM, more than 10 µM and 0.15 µM, respectively.
For `Cc1ccc(NC(=O)c2cc(Cl)cc(C(F)(F)F)c2)cc1OC1CCN(C(=O)c2cccnc2)CC1` the same measures were 3.66 µM, more than 10 µM and 0.16 µM.
For `O=C(Nc1ccc(Cl)c(OC2CCN(C(=O)c3cccnc3)CC2)c1)c1cccc(C(F)(F)F)c1` the same measures were 2.8 µM, more than 10 µM and 0.96 µM.
For `Cc1ccc(NC(=O)c2cccc(C(F)(F)F)c2)cc1OC1CCN(C(=O)c2ccno2)CC1` the same measures were 0.16 µM, more than 10 µM and 0.22 µM.
As for `Cc1ccc(NC(=O)c2cccc(C(F)(F)F)c2)cc1OCCNC(=O)c1cccnc1`, the GI50 in data set [1] is more than 10 µM; in data set [2], more than 10 µM; in data set [3] it was 7.94 µM.
Turning to `O=C(Nc1cccc(OC2CCN(C(=O)c3cccnc3)CC2)c1)c1cccc(C(F)(F)F)c1`, the GI50 in data set [1] was more than 10 µM; in data set [2], more than 10 µM; in data set [3] it was 0.49 µM.
With `Cc1ccc(NC(=O)c2cc(Cl)cc(C(F)(F)F)c2)cc1OC1CCN(C(=O)c2ccno2)CC1`, the values for the GI50 in data set [1], in data set [2] and in data set [3] were 1.95 µM, more than 10 µM and 0.15 µM, respectively.
As to `Cc1ccc(NC(=O)c2cc(C(C)(C)C)on2)cc1OC1CCN(C(=O)c2cccnc2)CC1`, the GI50 in data set [1] is 9.92 µM; in data set [2] it was more than 10 µM; in data set [3], 0.34 µM.
For `Cc1ccc(NC(=O)c2cnc3ccccc3c2)cc1OC1CCN(C(=O)c2cccnc2)CC1` the same measures were more than 10 µM, more than 10 µM and 5.55 µM.

Broadly, the GI50 is the concentration that inhibits growth by half.
